The whole screen tested about 310,000 compounds, of which about 1,400 (0.45%) were called active.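 How the source made its calls: active means calcium response B-score plate-corrected fluorescence ratio at least 3 library SD, with starting fluorescence B-score inside 5 SD; inactive means the rest.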 The sample as a whole holds a higher share of actives than the screen did.

Chain of Mas-related G-protein coupled receptor member X1 (Homo sapiens) (Q96LB2 whole entry, looked up): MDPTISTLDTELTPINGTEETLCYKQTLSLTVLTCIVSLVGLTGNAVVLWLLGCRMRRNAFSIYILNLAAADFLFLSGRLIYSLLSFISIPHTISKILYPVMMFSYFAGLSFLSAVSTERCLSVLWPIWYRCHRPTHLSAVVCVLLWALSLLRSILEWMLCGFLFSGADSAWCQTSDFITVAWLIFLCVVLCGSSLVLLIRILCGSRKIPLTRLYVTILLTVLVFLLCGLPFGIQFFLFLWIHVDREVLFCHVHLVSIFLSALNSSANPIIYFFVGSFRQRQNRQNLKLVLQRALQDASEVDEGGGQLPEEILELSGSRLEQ

For this assay, the target named is Mas-related G-protein coupled receptor member X1 (Homo sapiens) (UniProt Q96LB2). As to the kind of experiment: agonists of human MrgX1 receptor, primary screen, HEK293 cells, Fluo-4 calcium flux (AID 588627).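 On B-score: B-score of the peak-minus-trough calcium fluorescence change over baseline.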 As to conditions: Fluo-4 calcium fluorescence, agonist mode, at 10 µM; stronger effect = higher value. Put shortly:
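Assay system: MrgX1-expressing HEK293 cells / Amount: fifteen thousand cells per well / Doses: test compound in the initial addition of three / Timing: cells plated overnight, dye loaded 0.5 h 37 °C, 0.5 h room temperature / Technique: kinetic calcium dye fluorescence, Fluo-4 NW / Control set: positive and negative controls per plate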
(In general: Calcium assays in cells follow changes in intracellular calcium, usually with a dye or a luminescent sensor.)
For `CCCc1nc2c(c(=O)c3ccccc3n2C)c(=O)n1-c1cc(C)cc(C)c1`, the B-score result is “inactive”.
Then `CC(C)(C)N(Cc1ccccc1)C(=O)c1ccncc1`, with “inactive”; and `Cn1c(N)cc(-c2ccc(F)cc2)c(C#N)c1=O`, with “inactive”; and `CC(=O)OC(C)C[N+](C)(C)C` (configuration not stated), with 119 (active).
For `COc1ccc(C(=O)NC(=S)NNC(=O)c2c(-c3ccccc3)noc2C)cc1`, the B-score was 123 (active).
Then `CCN(CC(=O)Nc1ccc2c(c1)OCCO2)Cc1cc(=O)oc2cc(C)c(C)cc12`, with “inactive”.
With `O=C1C(=O)N(c2ccccc2)c2ccccc21`, the B-score is 29.6 (active).
In the case of `O=C(N/N=C/c1cc(Cl)cc([N+](=O)[O-])c1O)C(O)(c1ccccc1)c1ccccc1` it was 36.2 (active); in that of `C=CCO/N=C/C1=C(O)C(C(=O)OC)C(C)(C)CC1=O` (configuration not stated), “inactive”; in that of `COc1ccc(CCNC(=O)C(=O)NCC2OCCN2S(=O)(=O)c2ccc(F)cc2)cc1OC` (configuration not stated), “inactive”.
With `COc1cc(SC#N)ccc1N=Cc1c(C)[nH]n(-c2ccc(C)cc2)c1=O`, the B-score entry was “inactive”.
In the case of `CS(=O)(=O)N(CC(=O)N1CCCCCC1)c1cccc(Cl)c1Cl`, the B-score result was “inactive”.
In the case of `N#Cc1cc([N+](=O)[O-])ccc1NCC1CCCO1` (configuration not stated) it was “inactive”; in that of `CC(C)CC(=O)NC(=S)NNC(=O)c1cccc([N+](=O)[O-])c1`, 70.6 (active).
In the case of `CC1CN(C(=O)COC(=O)c2cccc(NS(=O)(=O)c3ccccc3)c2)CC(C)O1` (configuration not stated) it was “inactive”; in that of `CCOc1ccc(S(=O)(=O)N2CCC(C(=O)OCc3ccc(OC)cc3)CC2)cc1`, “inactive”.
In the case of `COC(=O)c1cn(CC(=O)NCc2cccs2)c2ccccc12`, the B-score entry was “inactive”.
As to `CN(C)Cc1ccc(F)cc1Sc1cc(Cl)ccc1Cl`, the B-score entry is “inactive”.
In the case of `O=[N+]([O-])c1ccc2c(c1)C(O)n1nc(-c3ccccc3)nc1S2` (configuration not stated) it was “inactive”.
Then `Cc1cc(C(=O)CCl)c(C)n1CC1COc2ccccc2O1` (configuration not stated), with “inactive”; and `COc1cc(/C=C(\C#N)c2nc3c(s2)CC(C)CC3)ccc1O` (configuration not stated), with “inactive”; and `O=C1Cc2ccccc2Sc2ccc(Cl)cc21`, with 28.3 (active).
In the case of `CCOC(=O)C1CCN(C(=O)C2(NC(=O)Nc3cccc(F)c3)CCCCC2)CC1` it was “inactive”.
Regarding `CCOC(=O)c1cc2cc(C)ccc2[nH]1`, the B-score entry was “inactive”.
Then `CCNc1nc(NC(C)C)nc(OCCOC(=O)c2ccccc2)n1`, with “inactive”.
As for `O=C(Nc1cccc(F)c1)c1coc(=O)c(Br)c1`, the B-score result was “inactive”.
Turning to `CCN(CC)c1ccc(C(=O)NNC(=O)CCc2nc3ccccc3c(=O)[nH]2)cc1`, the B-score entry is “inactive”.
`CCCC1OC23CCCCC2C(C#N)(C#N)C1(C#N)C(=N)O3` (configuration not stated): the B-score entry is “inactive”.
In the case of `Cc1ccc(CNC(=O)CCC(=O)N2CC(C)Sc3ccccc32)cc1` (configuration not stated) it was “inactive”; in that of `COc1ccc(Cl)cc1C(=O)NNC(=S)NC(=O)/C=C/c1ccco1`, 51.7 (active).
Consider `C=CCC1=C/C(=C\c2c(N)n3nc(CC(=O)N4CCOCC4)sc3nc2=O)C=C(OC)C1=O`, for which the B-score entry is “inactive”.
In the case of `COC(=O)c1ccc(C2C3=C(Nc4nnnn42)c2ccccc2OC3)cc1` (configuration not stated) it was 27.7 (active).
For `Cc1cc(C)cc(NC(=O)c2cccc(NC(=O)C3C4CC5OC(=O)C3C5C4)c2)c1` (configuration not stated), the B-score entry was “inactive”.
In the case of `CCOc1ccc(C(c2c(C)[nH][nH]c2=O)c2c(C)[nH][nH]c2=O)cc1OCC` it was “inactive”; in that of `O=C(N/N=C/c1cc(Br)c(O)c([N+](=O)[O-])c1)C(O)(c1ccccc1)c1ccccc1`, “inactive”; in that of `NC1=NC(=O)C2(COC(c3ccccc3Cl)OC2)S1` (configuration not stated), “inactive”.
As for `CN(CCc1ccccn1)C(=O)c1ccc(OC2CCN(CCc3ccccc3)CC2)cc1`, the B-score entry was “inactive”.
Then `CCn1c(SCc2ccccc2)nc2c(c1=O)SCC2`, with “inactive”; and `CCN(CC)c1ccc2oc(=O)c(C)nc2c1`, with 27 (active); and `CCN(CC)c1ccc(C(=O)Nn2c(C)nc3ccccc3c2=O)cc1`, with “inactive”.
In the case of `C=CCN1CN(S(=O)(=O)c2ccc(OC)cc2)c2nc3ccccc3nc21` it was “inactive”.
Take `CC(=O)NCC(O)c1ccc([N+](=O)[O-])cc1` (configuration not stated): the B-score entry is “inactive”.
As to `COc1ccc(/C=C(\NC(=O)c2ccccc2)C(=O)NCCN2CCOCC2)cc1OC`, the B-score entry is “inactive”.
Turning to `CCC(C)(C(=O)NC1CCCC1)N(C(=O)CNC(C)=O)c1ccc(C)cc1` (configuration not stated), the B-score entry is “inactive”.
Then `Nc1ccccc1SCc1cc([N+](=O)[O-])cc2c1OCOC2`, with “inactive”; and `CCCc1nc(N2CCN(C)CC2)c2sc(=S)n(-c3ccccc3)c2n1`, with “inactive”; and `CCCc1[nH]nc2c1C(c1ccc(Br)s1)C(C#N)=C(N)O2` (configuration not stated), with 26.9 (active).
For the compound `O=C(NCCN1CCOCC1)c1cc(-c2cccs2)nc2ccccc12`, the B-score entry was “inactive”.
Then `O=C(O)c1ccc(/C=C2\SC(=S)N(NC(=O)c3ccc(Br)cc3)C2=O)cc1`, with “inactive”; and `C/C(=N\NC(=O)c1ccc2ccccc2c1)c1cccnc1`, with “inactive”.
Then `O=C1NC(=O)C2C1C(c1ccc([N+](=O)[O-])cc1)=NN2Cc1ccccc1` (configuration not stated), with 42.5 (active); and `O=C1/C(=C/c2ccc(F)cc2)SC(=S)N1CCCC(=O)N1CCCCC1CCO` (configuration not stated), with “inactive”; and `Cc1ccc(S(=O)(=O)N(CC(=O)NN=C2CCN(C)CC2)c2ccc(F)cc2)cc1`, with “inactive”.
Then `COc1cc(/C=C2/C(=O)NN(c3cccc(Cl)c3)C2=O)cc(Br)c1O`, with 45.3 (active); and `COCCCNc1nc2ccccc2nc1NS(=O)(=O)c1ccc(F)cc1`, with “inactive”.
As for `COc1ccc(OCc2cn3c(C)cc(C)nc3n2)cc1`, the B-score entry was “inactive”.
Regarding `C=CCNC(=S)NNC(=O)c1cc(Cl)ccc1OC`, the B-score entry was “inactive”.
Then `O=c1nc2s/c(=C\c3ccco3)c(=O)n2nc1Cc1ccccc1`, with “inactive”; and `CCCc1[nH]nc2c1C(c1ccc(OC(=O)c3ccco3)cc1)C(C#N)=C(N)O2` (configuration not stated), with “inactive”.
Then `Fc1ccc2[nH]c3c(N4CCSCC4)ncnc3c2c1`, with 29.1 (active); and `c1ccc(-n2cccc2)c(N2CCCCC2)c1`, with “inactive”; and `O=C1c2ccccc2C(=O)N1c1cccc2ccccc12`, with “inactive”.
In the case of `COC(=O)N/N=C/c1cn(CCCOc2ccc(C)cc2)c2ccccc12` it was “inactive”; in that of `Cc1c(C)c2c(OCC(=O)NCCCO)cc3c(c2oc1=O)CCC(C)(C)O3`, “inactive”.
Take `COC(=O)C1=C(C(=O)c2ccc(C)cc2)C(c2ccccc2)n2nnnc2N1` (configuration not stated): the B-score entry is “inactive”.
Regarding `CCS(=O)(=O)n1nc(-c2ccccc2)nc1SCc1ccccc1`, the B-score was 27.5 (active).
In the case of `O=C(NC(Cc1ccccc1)C(=O)N1CCCC(C(F)(F)F)C1)c1ccccc1` (configuration not stated) it was “inactive”; in that of `CCCCN1C(N)=NC[C@@H]1Cc1ccccc1`, “inactive”.
For the compound `CN1CCN(/N=C/c2ccc(-c3ccc([N+](=O)[O-])cc3)o2)CC1`, the B-score is 31.5 (active).
With `O=C(Nc1ccccc1N1CCOCC1)c1ccc(OCc2cscn2)cc1`, the B-score result is “inactive”.
For `Cc1nnsc1C(=O)N/N=C/c1ccccc1Cl`, the B-score result is “inactive”.
Then `CN(CC(O)COc1ccc(S(=O)(=O)N2CCOCC2)cc1Cl)C1CCCCC1` (configuration not stated), with “inactive”; and `Cc1ccnc(SCC(N)=O)n1`, with “inactive”.
Then `COc1cc(/C=C(\C#N)c2nc3ccccc3[nH]2)ccc1O`, with 58.8 (active).
In the case of `O=C(NCCCN1CCN(c2ccc(F)cc2)CC1)Nc1ccc([N+](=O)[O-])cc1` it was “inactive”; in that of `N#C/C(=C/c1ccc(N2CCCCC2)o1)C(=O)NCCc1c[nH]c2ccccc12`, 37.2 (active).
Regarding `COc1ccccc1/C=C/CN1CCC(CO)(Cc2ccccc2)CC1`, the B-score entry is “inactive”.
`CN(C)c1ccc(CNC(=O)CN2C(=O)COc3ccc(S(=O)(=O)N4CCCC4)cc32)cc1`: the B-score result was “inactive”.
As to `Cc1cc(=O)oc2c3c(cc(OCC(=O)N[C@H](C(=O)O)c4ccccc4)c12)OC(C)(C)CC3`, the B-score entry is “inactive”.
Then `CCN(CC)C(=O)CSC(Nc1cccc(F)c1)=C(C#N)C#N`, with 39.4 (active); and `CCCOc1ccc(C2c3c(oc4cc(C)c(C)cc4c3=O)C(=O)N2CCCN2CCOCC2)cc1` (configuration not stated), with “inactive”; and `O=C(CN1C(=O)NC2(CCCCC2)C1=O)NCCc1c[nH]c2ccccc12`, with “inactive”.
As for `CCC(C)c1ccc(O)c(/C=N/O)c1` (configuration not stated), the B-score result is “inactive”.
Regarding `Cc1onc(-c2ccccc2)c1C(=O)Nc1ccccc1C#N`, the B-score entry was “inactive”.
Then `Cc1cc2nc(C(F)(F)F)cc(-c3cccs3)n2n1`, with “inactive”.
Then `Cc1onc(-c2ccccc2)c1C(=O)NNC(=S)NC(=O)c1ccc(F)cc1`, with 126 (active); and `O=C(Cn1ccc2cc(S(=O)(=O)N3CCCC3)ccc21)NCc1ccccc1`, with “inactive”; and `O=C(/C=C/c1ccc(Cl)c([N+](=O)[O-])c1)c1ccc(O)cc1`, with “inactive”.
In the case of `CC(=O)Nc1ccc(NC(=O)CS(=O)(=O)c2cn(CC(=O)N3CCCCC3)c3ccccc23)cc1` it was “inactive”; in that of `CC(=O)OCC(COC(C)=O)OC(C)=O`, “inactive”; in that of `COCCCNC(=O)CN1C(=O)CSc2ccc(S(=O)(=O)N3CCOCC3)cc21`, “inactive”.
Regarding `Cc1ccc(N=C2SCCCN2C(=O)c2cccc(N3C(=O)CCC3=O)c2)cc1Cl`, the B-score result was “inactive”.
Consider `NS(=O)(=O)c1ccc(NC(=O)COC(=O)C2(c3ccc(F)cc3)CCCC2)cc1`, for which the B-score result is “inactive”.
In the case of `Nc1c(C(=O)c2cccs2)sc2nsc(SCCN3CCCCC3)c12`, the B-score is 53.3 (active).
Then `Cc1ccc(-n2cc(CN(C)Cc3nccn3C)c(-c3cccc(C)c3)n2)cc1`, with “inactive”; and `Cc1ccccc1NC(=O)Cn1cc(C(=O)C2CC2)c2ccccc21`, with “inactive”; and `CCCCn1c(N)c(N(CC(C)C)C(=O)CSc2ccc([N+](=O)[O-])cc2)c(=O)[nH]c1=O`, with “inactive”.
Consider `CN(C)C(=O)N=NC(=O)N(C)C`, for which the B-score result was “inactive”.
For the compound `Cc1c2cnn(CC(=O)NCCCN3CC(C)CC(C)C3)c(=O)c2c(C)n1Cc1ccc(Cl)cc1` (configuration not stated), the B-score result was “inactive”.
Take `CCS(=O)(=O)c1cc([N+](=O)[O-])c(Sc2ccccc2N)s1`: the B-score entry was “inactive”.
In the case of `Cc1ccc(NC(=O)COC(=O)C2C3CC4OC(=O)C2C4C3)cc1Cl` (configuration not stated) it was “inactive”; in that of `COc1ccc(-n2nc(C(=O)NCC(=O)N3CCC(C(N)=O)CC3)c3ccccc3c2=O)cc1OC`, “inactive”; in that of `CCOC(=O)c1nnn(CC(=O)Nc2cccc(F)c2)c1C(=O)OCC`, “inactive”.
In the case of `CCOc1ccc(NC(=O)c2ccc(NC(=O)CN3C(=O)C(=O)N(CC(C)C)C3=O)cc2)cc1` it was “inactive”.
Take `CCS(=O)(=O)n1nc(-c2ccc(OC)cc2)nc1SC`: the B-score entry was “inactive”.
Then `Cc1ccnc(-n2sc3ccccc3c2=O)n1`, with 37 (active); and `Cc1ccc(C(=O)C(C)OC(=O)Cc2n[nH]c(=O)c3ccccc23)cc1C` (configuration not stated), with “inactive”.

(Values after PubChem BioAssay AID588627 (Johns Hopkins Ion Channel Center, 2011).)
